{"source": "paper PMC8775362", "about": "(Molecular pharmaceutics, 2021)", "key": {"MDM2": {"target": "MDM2", "settings": "cited from earlier work"}, "[1]": {"system": "SJSA-1 human osteosarcoma cells", "test": "Cell uptake and specificity of [^18F]6 in SJSA-1 cells", "type": "cell-based", "method_in_brief": "(§1)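 Cells (HepG2 in MEM, SJSA-1 in RPMI 1640, both with 10% FBS) were seeded at 2×10^5/well and held overnight at 37°C. Medium was swapped for serum-free medium holding 18.5 kBq tracer; incubation was at 37°C for 0.5, 1 or 2 h. Blocking used unlabeled parent inhibitor, either 5–50 µM for 1 h or 25 µM for the time course.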"}, "[2]": {"system": "HepG2 human hepatocellular carcinoma cells", "test": "Cell uptake and specificity of [^18F]6 in HepG2 cells", "type": "cell-based", "method_in_brief": "as §1"}, "P-glycoprotein": {"system": "P-glycoprotein", "settings": "neuroblastoma cells; cited from earlier work"}, "[3]": {"settings": "cited from earlier work"}}, "note": "Read-outs that look alike come from different tables or passages of the source. Non-standard residues stand in square brackets, D forms with d. Residues, ends and D or L forms follow the SMILES beside them. *: point of attachment. 5FAM = O=C1OC2(c3ccc(O)cc3Oc3cc(O)ccc32)c2ccc(C(=O)*)cc21; Trp(6-Cl) = N[C@@H](Cc1c[nH]c2cc(Cl)ccc12)C(=O)O; pY = N[C@@H](Cc1ccc(OP(=O)(O)O)cc1)C(=O)O; Ac3c = NC1(C(=O)O)CC1; Aib = CC(C)(N)C(=O)O; βAla = NCCC(=O)O", "data": [{"molecule": "CSCC[C@H](NC(=O)[C@H](Cc1ccccc1)NC(=O)CCNC(=O)CCNC(=O)c1ccc2c(c1)C(=O)OC21c2ccc(O)cc2Oc2cc(O)ccc21)C(=O)NC(C)(C)C(=O)N[C@@H](Cc1ccc(OP(=O)(O)O)cc1)C(=O)N[C@@H](Cc1c[nH]c2cc(Cl)ccc12)C(=O)N[C@@H](CCC(=O)O)C(=O)NC1(C(=O)N[C@@H](CC(C)C)C(=O)N[C@@H](CC(N)=O)C(N)=O)CC1", "note": "[5-FAM-PMDM6] ({5FAM-βAla-βAla}-FM[Aib][pY][Trp(6-Cl)]E[Ac3c]LN-NH2; N-terminus and C-terminus assumed)", "values": [{"measurement": "Kd", "setting": "MDM2; read-out: binding affinity (Kd) towards MDM2, literature, same assay", "value": "1 ± 0.1", "unit": "nM"}]}, {"molecule": "CC(C)[C@@H](CS(=O)(=O)C(C)C)N1C(=O)[C@@](C)(CC(=O)O)C[C@H](c2cccc(Cl)c2)[C@H]1c1ccc(Cl)cc1", "note": "[AMG232]", "values": [{"measurement": "IC50", "setting": "MDM2; read-out: IC50 inhibiting the MDM2-p53 interaction", "value": "[…]"}]}, {"molecule": "COc1cc(C(=O)O)ccc1NC(=O)[C@@H]1N[C@@H](CC(C)(C)C)[C@](C#N)(c2ccc(Cl)cc2F)[C@H]1c1cccc(Cl)c1F", "note": "[RG7388, Idasanutlin]", "values": [{"measurement": "inhibition at 50 µM", "setting": "[1]; Homo sapiens, SJSA-1, 1 h, read-out: inhibition of [^18F]6 uptake", "value": "> 80", "unit": "%"}, {"measurement": "effect of blocking on [^18F]6 uptake", "setting": "[1]; SJSA-1, 25 μM RG7388, all time points 30-120 min", "value": "significantly decreased"}, {"measurement": "effect of blocking on [^18F]6 uptake", "setting": "[2]; HepG2, 25 μM RG7388, all time points 30-120 min", "value": "significantly decreased"}, {"measurement": "inhibition at 50 µM", "setting": "[2]; Homo sapiens, HepG2, 1 h, read-out: inhibition of [^18F]6 uptake", "value": "> 80", "unit": "%"}, {"measurement": "substrate of P-glycoprotein", "setting": "P-glycoprotein", "value": "not a good substrate"}, {"measurement": "IC50", "setting": "MDM2; read-out: IC50 disrupting the MDM2-p53 interaction", "value": "[…]"}, {"measurement": "stability in humans in vivo", "setting": "[3]", "value": "fully stable"}]}, {"molecule": "COc1ccc2[nH]c3c(-c4cccc5ccccc45)nccc3c2c1", "note": "[SP-141]", "values": [{"measurement": "Kd", "setting": "MDM2; read-out: binding affinity Kd", "value": 43, "unit": "nM"}]}]}
